ChEMBL document CHEMBL5252634, “Design, synthesis and in vitro cytotoxicity evaluation of indolo-pyrazoles grafted with thiazolidinone as tubulin polymerization inhibitors” (RSC Med Chem, 2023)

Experiments:
[1] = system: B16-F10; assay: Cytotoxicity against mouse B16-F10 cells assessed as reduction in cell viability measured after 48 hrs by MTT assay; format: functional, cell-based; details: B16-F10, 48 h
Summary of the method: (§1)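 Cells kept in medium with 10% FBS and 1% antibiotic–antimycotic at 37 °C, 5% CO2. Seeded at 3000–4000 cells/well, grown overnight, then given fresh medium with a range of concentrations (diluted from 10 mM DMSO stocks) for 48 h. MTT (0.5 mg/mL) added for 3–4 h at 37 °C. Formazan dissolved in DMSO and absorbance read at 570 nm.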

[2] = system: A549; assay: Cytotoxicity against human A549 cells assessed as reduction in cell viability measured after 48 hrs by MTT assay; format: functional, cell-based; details: A549, 48 h; summary of the method: as §1
[3] = system: SK-MEL-28; assay: Cytotoxicity against human SK-MEL-28 cells assessed as reduction in cell viability measured after 48 hrs by MTT assay; format: functional, cell-based; details: SK-MEL-28, 48 h; summary of the method: as §1
[4] = system: HCT-116; assay: Cytotoxicity against human HCT-116 cells assessed as reduction in cell viability measured after 48 hrs by MTT assay; format: functional, cell-based; details: HCT-116, 48 h; summary of the method: as §1
[5] = Cytotoxicity against human BEAS-2B cells assessed as reduction in cell viability measured after 48 hrs by MTT assay; format: toxicity, cell-based; summary of the method: as §1
[6] = system: SK-MEL-28; assay: Induction of cell cycle arrest in human SK-MEL-28 cells assessed as accumulation of cells at G0/G1 phase at 4.13 uM incubated for 48 hrs by flow cytometry (reference value: 79.59%); format: functional
[7] = system: SK-MEL-28; assay: Induction of cell cycle arrest in human SK-MEL-28 cells assessed as accumulation of cells at S phase at 4.13 uM incubated for 48 hrs by flow cytometry (reference value: 6.34%); format: functional
[8] = system: SK-MEL-28; assay: Induction of cell cycle arrest in human SK-MEL-28 cells assessed as accumulation of cells at G2/M phase at 4.13 uM incubated for 48 hrs by flow cytometry (reference value: 13.14%); format: functional
[9] = target: Tubulin (Homo sapiens) (UniProt P68371+Q9H4B7+P0DPH7+P68366+Q13509+Q71U36+P04350+Q3ZCM7+P07437+P68363+Q9BQE3+Q6PEY2+Q13885+Q9BVA1+Q9BUF5); assay: Inhibition of tubulin polymerization (unknown origin) at 3 uM measured after 1 hr relative to control; format: protein-complex assay
Summary of the method: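 Fluorescence-based tubulin polymerization kit: tubulin, GTP and tubulin glycerol buffer mixed and added to compound (from 10x stocks), enhancer and inhibitor reference standards, and blanks in a plate prewarmed to 37 °C. Read kinetically for 1 h at ex 360/em 450 nm.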

SMILES | IC50 [1] [µM] | IC50 [2] [µM] | IC50 [3] [µM] | IC50 [4] [µM] | IC50 at 48 h [5] [µM] | Activity [6] [%] | Activity [7] [%] | Activity [8] [%] | inhibition [9] [%]
COc1ccc2[nH]cc(-c3cc(/N=C4/NC(=O)CS4)n(-c4ccc(Cl)cc4)n3)c2c1 | 39.4 | 20.9 | 11.3 | 11.2 |  |  |  |  | 
O=C1CS/C(=N\c2cc(-c3cn(Cc4ccccc4)c4ccccc34)nn2-c2cccc(Cl)c2)N1 | > 50 | > 50 | > 50 | > 50 | > 50 |  |  |  | 
CCN(CC)CCNC(=O)c1c(C)[nH]c(/C=C2\C(=O)Nc3ccc(F)cc32)c1C [SUNITINIB] | 15.3 | 5.73 | 4.13 | 10.7 | 6.09 | 76.33 | 5.09 | 17.92 | 
COc1ccc2c(c1)c(-c1cc(/N=C3/NC(=O)CS3)n(-c3ccc(Cl)cc3)n1)cn2Cc1ccccc1 | > 50 | > 50 | > 50 | > 50 |  |  |  |  | 
CCc1ccccc1-n1nc(-c2cn(CC)c3ccc(Br)cc23)cc1/N=C1/NC(=O)CS1 | > 50 | 33.9 | 34.3 | > 50 |  |  |  |  | 
O=C1CS/C(=N\c2cc(-c3c[nH]c4ccccc34)nn2-c2ccc(Cl)cc2)N1 | > 50 | 16.4 | 12.8 | 13.8 |  |  |  |  | 
O=C1CS/C(=N\c2cc(-c3c[nH]c4ccccc34)nn2-c2ccccc2)N1 | > 50 | 22.5 | 34 | > 50 | > 50 |  |  |  | 
CCc1ccccc1-n1nc(-c2c[nH]c3ccc(OC)cc23)cc1/N=C1/NC(=O)CS1 | 10.8 | 25.8 | > 50 | 18 | 32 |  |  |  | 
Cn1cc(-c2cc(/N=C3/NC(=O)CS3)n(-c3ccc(C#N)cc3)n2)c2ccccc21 | > 50 | 37.2 | 22.7 | 25.1 |  |  |  |  | 
O=C1CS/C(=N\c2cc(-c3cn(Cc4ccccc4)c4ccccc34)nn2-c2ccc(Cl)cc2)N1 | > 50 | 46.4 | > 50 | > 50 |  |  |  |  | 
CCn1cc(-c2cc(/N=C3/NC(=O)CS3)n(-c3ccc(Cl)cc3)n2)c2cc(OC)ccc21 | 14.2 | 48.1 | > 50 | > 50 | > 50 |  |  |  | 
CCc1ccccc1-n1nc(-c2cn(C)c3ccccc23)cc1/N=C1/NC(=O)CS1 | > 50 | 39.1 | 49.9 | > 50 |  |  |  |  | 
CCc1ccccc1-n1nc(-c2cn(C)c3ccc(OC)cc23)cc1/N=C1/NC(=O)CS1 | > 50 | > 50 | 28 | 34.1 | > 50 |  |  |  | 
CC(=O)O[C@H]1C(=O)[C@@]2(C)[C@H]([C@H](OC(=O)c3ccccc3)[C@]3(O)C[C@H](OC(=O)[C@H](O)[C@@H](NC(=O)c4ccccc4)c4ccccc4)C(C)=C1C3(C)C)[C@]1(OC(C)=O)CO[C@@H]1C[C@@H]2O |  |  |  |  |  |  |  |  | 60
Cn1cc(-c2cc(/N=C3/NC(=O)CS3)n(-c3cccc(Cl)c3)n2)c2ccccc21 | > 50 | 22.9 | 26.1 | 23.6 |  |  |  |  | 
Cn1cc(-c2cc(/N=C3/NC(=O)CS3)n(-c3cccc(Cl)c3)n2)c2cc(Br)ccc21 | 26 | 32.8 | 17 | 20.7 |  |  |  |  | 
CCn1cc(-c2cc(/N=C3/NC(=O)CS3)n(-c3cccc(Cl)c3)n2)c2cc(OC)ccc21 | 36.4 | 16.9 | > 50 | 14.8 |  |  |  |  | 
CCc1ccccc1-n1nc(-c2cn(CC)c3ccccc23)cc1/N=C1/NC(=O)CS1 | > 50 | 33 | > 50 | 19.8 |  |  |  |  | 

SMILES | IC50 [1] [µM] | IC50 [2] [µM] | IC50 [3] [µM] | IC50 [4] [µM] | IC50 at 48 h [5] [µM] | Activity [6] [%] | Activity [7] [%] | Activity [8] [%] | inhibition [9] [%]
CCn1cc(-c2cc(/N=C3/NC(=O)CS3)n(-c3ccc(C#N)cc3)n2)c2ccccc21 | 18.6 | 39.2 | 25 | > 50 | > 50 |  |  |  | 
Cn1cc(-c2cc(/N=C3/NC(=O)CS3)n(-c3ccc(C#N)cc3)n2)c2cc(Br)ccc21 | 10.6 | > 50 | > 50 | 37.3 |  |  |  |  | 
CCn1cc(-c2cc(/N=C3/NC(=O)CS3)n(-c3cccc(Cl)c3)n2)c2ccccc21 | 21.2 | 26 | 26 | > 50 |  |  |  |  | 
N#Cc1ccc(-n2nc(-c3cn(Cc4ccccc4)c4ccccc34)cc2/N=C2/NC(=O)CS2)cc1 | > 50 | 22.3 | > 50 | 33.1 |  |  |  |  | 
CCn1cc(-c2cc(/N=C3/NC(=O)CS3)n(-c3ccc(C#N)cc3)n2)c2cc(Br)ccc21 | 11 | 36.6 | 32.1 | > 50 |  |  |  |  | 
Cn1cc(-c2cc(/N=C3/NC(=O)CS3)n(-c3ccc(Cl)cc3)n2)c2cc(Br)ccc21 | 11.3 | 19.2 | 26.9 | 13.5 | > 50 |  |  |  | 
N#Cc1ccc(-n2nc(-c3c[nH]c4ccccc34)cc2/N=C2/NC(=O)CS2)cc1 | > 50 | 34 | 25.4 | > 50 |  |  |  |  | 
COc1ccc2c(c1)c(-c1cc(/N=C3/NC(=O)CS3)n(-c3cccc(Cl)c3)n1)cn2C | 23.4 | > 50 | > 50 | 22.2 |  |  |  |  | 
Cn1cc(-c2cc(/N=C3/NC(=O)CS3)n(-c3ccc(Cl)cc3)n2)c2ccccc21 | > 50 | 30.2 | > 50 | > 50 |  |  |  |  | 
CCn1cc(-c2cc(/N=C3/NC(=O)CS3)n(-c3ccc(Cl)cc3)n2)c2ccccc21 | > 50 | 38.7 | 29.7 | 37.9 | > 50 |  |  |  | 
CCc1ccccc1-n1nc(-c2c[nH]c3ccccc23)cc1/N=C1/NC(=O)CS1 | 18.5 | 25.3 | 23.2 | 36.8 | 14.8 |  |  |  | 
COc1ccc2[nH]cc(-c3cc(/N=C4/NC(=O)CS4)n(-c4cccc(Cl)c4)n3)c2c1 | > 50 | 22.6 | 6.22 | 10.8 | 21.7 |  |  |  | 
CCn1cc(-c2cc(/N=C3/NC(=O)CS3)n(-c3ccc(Cl)cc3)n2)c2cc(Br)ccc21 | 18.4 | 33.7 | 24.9 | > 50 |  |  |  |  | 
CCc1ccccc1-n1nc(-c2cn(Cc3ccccc3)c3ccccc23)cc1/N=C1/NC(=O)CS1 | > 50 | 36.5 | 33.8 | 35.8 | 27.4 |  |  |  | 
CCn1cc(-c2cc(/N=C3/NC(=O)CS3)n(-c3cccc(Cl)c3)n2)c2cc(Br)ccc21 | > 50 | > 50 | 31.4 | > 50 |  |  |  |  | 
CCc1ccccc1-n1nc(-c2cn(CC)c3ccc(OC)cc23)cc1/N=C1/NC(=O)CS1 | > 50 | 24.2 | 26.8 | 45.8 |  |  |  |  | 
CCc1ccccc1-n1nc(-c2cn(C)c3ccc(Br)cc23)cc1/N=C1/NC(=O)CS1 | > 50 | > 50 | > 50 | > 50 |  |  |  |  | 
